Experimental findings from ChEMBL document CHEMBL1125826, “Synthesis and biological activity of 5-amino- and 5-hydroxyquinolones, and the overwhelming influence of the remote N1-substituent in determining the structure-activity relationship” (1991) are described below.

What all share (assay type): functional
The subject of experiment [1] is Escherichia coli. The experiment can be described thus: The in vivo potency was determined in female charles river CD-1 mice infected with Escherichia coli after peroral administration. The following applies: Escherichia coli, po; read-out: PD50. In short, it runs like this: (§1)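 Acute lethal systemic infection in female CD-1 mice, 16 mice per route; single dose given orally by gavage at the time of challenge; median protective dose (PD50, mg/kg) determined.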

Experiment [2] deals with Escherichia coli. The experiment can be described thus: The in vivo potency was determined in female charles river CD-1 mice infected with Escherichia coli after sc administration. The following applies: Escherichia coli, sc; read-out: PD50. In short, it runs like this:
(§2)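 Acute lethal systemic infection in female CD-1 mice, 16 mice per route; single subcutaneous dose given at the time of challenge; median protective dose (PD50, mg/kg) determined.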

Another experiment deals with Klebsiella pneumoniae. The experiment can be described thus: Antibacterial activity was determined against gram negative organism, Klebsiella pneumoniae MGH-2. The following applies: Klebsiella pneumoniae; read-out: MIC. In short, it runs like this: (§3)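 MIC (µg/mL) by standard microtitration against a panel of 10 Gram-positive and Gram-negative organisms; values averaged from multiple experiments.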

Experiment [3] relates to Streptococcus pneumoniae. The experiment can be described thus: The in vivo potency was determined in female charles river CD-1 mice infected with Streptococcus pneumoniae after peroral administration. The following applies: Streptococcus pneumoniae, po; read-out: PD50. In short, it runs like this:
as §1

In experiment [4] the test system is Streptococcus pneumoniae. The experiment can be described thus: The in vivo potency was determined in female charles river CD-1 mice infected with Streptococcus pneumoniae after sc administration. The following applies: Streptococcus pneumoniae, sc; read-out: PD50. In short, it runs like this:
as §2

For experiment [5], the system named is Streptococcus pyogenes. The experiment can be described thus: The in vivo potency was determined in female charles river CD-1 mice infected with Streptococcus pyogenes after peroral administration. The following applies: Streptococcus pyogenes, po; read-out: PD50. In short, it runs like this: as §1
Experiment [6] deals with Streptococcus pyogenes. The experiment can be described thus: The in vivo potency was determined in female charles river CD-1 mice infected with Streptococcus pyogenes after sc administration. The following applies: Streptococcus pyogenes, sc; read-out: PD50. In short, it runs like this: as §2
Another experiment relates to Pseudomonas aeruginosa. The experiment can be described thus: Antibacterial activity was determined against gram negative organism, Pseudomonas aeruginosa UI-18. The following applies: Pseudomonas aeruginosa; read-out: MIC. In short, it runs like this:
as §3

Experiment [7] deals with Bacteria. The experiment can be described thus: Antibacterial activity was determined against gram negative organism, Providencia rettgeri. M1771. The following applies: Bacteria; read-out: MIC. In short, it runs like this:
as §3

The subject of experiment [8] is Staphylococcus aureus. The experiment can be described thus: Antibacterial activity was determined against gram positive organism, Staphylococcus aureus H228. The following applies: Staphylococcus aureus; read-out: MIC. In short, it runs like this: as §3
Experiment [9] has as its system Streptococcus pneumoniae. The experiment can be described thus: Antibacterial activity was determined against gram positive organism, Streptococcus pneumoniae SV-1. The following applies: Streptococcus pneumoniae; read-out: MIC. In short, it runs like this: as §3
The next experiment relates to Enterococcus faecalis. The experiment can be described thus: Antibacterial activity was determined against gram positive organism, Streptococcus faecalis MGH-2. The following applies: Enterococcus faecalis; read-out: MIC. In short, it runs like this: as §3
The subject of experiment [10] is Staphylococcus aureus. The experiment can be described thus: Antibacterial activity was determined against gram positive organism, Staphylococcus aureus UC76. In short, it runs like this: as §3
The test system of experiment [11] is Streptococcus pyogenes. The experiment can be described thus: Antibacterial activity was determined against gram positive organism, Streptococcus pyogenes C203. The following applies: Streptococcus pyogenes; read-out: MIC. In short, it runs like this: as §3
The target of experiment [12] is DNA gyrase (Escherichia coli) (UniProt P0AES6+P0AES4). The experiment can be described thus: Minimum inhibitory concentration against Escherichia coli DNA-gyrase in supercoiling assay.
A further experiment relates to Enterobacter cloacae. The experiment can be described thus: Antibacterial activity was determined against gram negative organism, Enterobacter cloacae MA2646. The following applies: Enterobacter cloacae; read-out: MIC.
In experiment [13] the test system is Escherichia coli. The experiment can be described thus: Antibacterial activity was determined against gram negative organism, Escherichia coli vogel. The following applies: Escherichia coli; read-out: MIC. In short, it runs like this:
as §3

In experiment [14] the test system is Bacteria. The experiment can be described thus: MIC ratio measured as the mean MICs of gram-negative bacteria. In short, it runs like this:
(§4)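 Geometric mean of the microtitration MICs (µg/mL) over the Gram-negative organisms, and separately over the Gram-positive organisms, of the 10-strain panel; individual MICs averaged from multiple experiments.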

For experiment [15], the system named is Bacteria. The experiment can be described thus: MIC ratio measured as the mean MICs of gram-positive bacteria. In short, it runs like this:
as §4

Setting [16] is: Staphylococcus aureus, read-out: MIC.

Molecules are shown by their SMILES. In brackets after ≈: the same amount, converted by molar mass. A value given as a limit tells only on which side of the number the result lay.

For `O=C(O)c1cn(C2CC2)c2cc(N3CCNCC3)c(F)cc2c1=O` [CIPROFLOXACIN], the ED50 in the experiment with Escherichia coli [1] is 1 mg/kg; with Escherichia coli [2], 0.3 mg/kg; in the experiment on Streptococcus pneumoniae [3], more than 100 mg/kg; in the experiment on Streptococcus pneumoniae [4], 228 mg/kg; in the experiment with Streptococcus pyogenes [5], more than 100 mg/kg; in the experiment with Streptococcus pyogenes [6], 19 mg/kg. Further, the MIC in the experiment on Klebsiella pneumoniae came out at 0.05 µg/mL (≈ 0.151 µM); in the experiment with Pseudomonas aeruginosa, 0.4 µg/mL (≈ 1.21 µM); in the experiment with Bacteria [7], 0.05 µg/mL (≈ 0.151 µM); in the experiment on Staphylococcus aureus [8] it was 1.6 µg/mL (≈ 4.83 µM); in the experiment on Streptococcus pneumoniae [9] it was 0.8 µg/mL (≈ 2.41 µM); with Enterococcus faecalis it was 0.8 µg/mL (≈ 2.41 µM). Moreover, the MIC stood at 0.2 µg/mL (≈ 0.604 µM) with Staphylococcus aureus [10] (setting [16]) and 0.8 µg/mL (≈ 2.41 µM) in the experiment with Streptococcus pyogenes [11].

`Nc1c(F)c(N2CCC(N)C2)cc2c1c(=O)c(C(=O)O)cn2C1CC1` (stereo not given): the MIC in [12] was 2 µg/mL (≈ 5.77 µM); in the experiment with Enterobacter cloacae, 0.013 µg/mL (≈ 0.0375 µM); in the experiment on Escherichia coli [13], 0.013 µg/mL (≈ 0.0375 µM); in the experiment with Klebsiella pneumoniae it was 0.025 µg/mL (≈ 0.0722 µM); in the experiment on Pseudomonas aeruginosa, 0.4 µg/mL (≈ 1.15 µM); in the experiment with Bacteria [7], 0.05 µg/mL (≈ 0.144 µM). For the same compound, the MIC with Staphylococcus aureus [8] was determined as 0.1 µg/mL (≈ 0.289 µM); in the experiment with Streptococcus pneumoniae [9], 0.025 µg/mL (≈ 0.0722 µM); in the experiment with Enterococcus faecalis it was 0.05 µg/mL (≈ 0.144 µM); in the experiment on Staphylococcus aureus [10] (setting [16]), 0.025 µg/mL (≈ 0.0722 µM); with Streptococcus pyogenes [11] it was 0.05 µg/mL (≈ 0.144 µM). Also, the ED50 in the experiment on Escherichia coli [1] was 8 mg/kg; with Escherichia coli [2], 0.7 mg/kg; in the experiment on Streptococcus pyogenes [5], 110 mg/kg; in the experiment with Streptococcus pyogenes [6] it was 6 mg/kg. In addition, in the experiment with Bacteria [14], the Geometric mean MIC over Gram-negative bacteria (µg/mL) is 0.038. Also, the “Geometric mean MIC over Gram-positive bacteria (µg/mL)” value with Bacteria [15] is given as 0.044.

Turning to `CC1CN(c2cc3c(c(N)c2F)c(=O)c(C(=O)O)cn3C2CC2)CCN1` (stereo not given), the MIC in experiment [12] was determined as 0.5 µg/mL (≈ 1.39 µM); with Enterobacter cloacae, 0.025 µg/mL (≈ 0.0694 µM); in the experiment on Escherichia coli [13], 0.013 µg/mL (≈ 0.0361 µM); with Klebsiella pneumoniae, 0.025 µg/mL (≈ 0.0694 µM); in the experiment with Pseudomonas aeruginosa, 0.4 µg/mL (≈ 1.11 µM); with Bacteria [7] it was 0.1 µg/mL (≈ 0.277 µM). The MIC in the experiment with Staphylococcus aureus [8] is 0.2 µg/mL (≈ 0.555 µM); in the experiment with Streptococcus pneumoniae [9], 0.1 µg/mL (≈ 0.277 µM); in the experiment on Enterococcus faecalis, 0.2 µg/mL (≈ 0.555 µM); in the experiment with Staphylococcus aureus [10] (setting [16]), 0.05 µg/mL (≈ 0.139 µM); in the experiment on Streptococcus pyogenes [11], 0.2 µg/mL (≈ 0.555 µM). The ED50 in the experiment on Escherichia coli [1] was 2 mg/kg; in the experiment on Escherichia coli [2], 0.4 mg/kg; in the experiment with Streptococcus pyogenes [5], 66 mg/kg; with Streptococcus pyogenes [6], 21 mg/kg. Further, the Geometric mean MIC over Gram-negative bacteria (µg/mL) in the experiment on Bacteria [14] amounted to 0.058. Moreover, the “Geometric mean MIC over Gram-positive bacteria (µg/mL)” value with Bacteria [15] stood at 0.13.

As to `CCNCC1CCN(c2c(F)c(N)c3c(=O)c(C(=O)O)cn(C4CC4)c3c2Cl)C1` (stereo not given), the MIC turned out to be 1 µg/mL (≈ 2.36 µM) in [12]; 0.2 µg/mL (≈ 0.473 µM) with Enterobacter cloacae; 0.1 µg/mL (≈ 0.236 µM) with Escherichia coli [13]; 0.4 µg/mL (≈ 0.946 µM) with Klebsiella pneumoniae; 1.6 µg/mL (≈ 3.78 µM) with Pseudomonas aeruginosa; 0.8 µg/mL (≈ 1.89 µM) in the experiment on Bacteria [7]. Besides, the MIC was determined as 0.1 µg/mL (≈ 0.236 µM) in the experiment with Staphylococcus aureus [8]; 0.025 µg/mL (≈ 0.0591 µM) with Streptococcus pneumoniae [9]; 0.1 µg/mL (≈ 0.236 µM) with Enterococcus faecalis; 0.025 µg/mL (≈ 0.0591 µM) in the experiment with Staphylococcus aureus [10]; 0.025 µg/mL (≈ 0.0591 µM) in the experiment with Streptococcus pyogenes [11]. The ED50 in the experiment on Escherichia coli [1] worked out at 32 mg/kg; with Escherichia coli [2], 3 mg/kg; in the experiment with Streptococcus pyogenes [5], 31 mg/kg; in the experiment with Streptococcus pyogenes [6], 4 mg/kg.

With `CC1CN(c2c(F)c(O)c3c(=O)c(C(=O)O)cn(C4CC4)c3c2F)CCN1` (stereo not given), the MIC was determined as 0.5 µg/mL (≈ 1.32 µM) in experiment [12]; 0.1 µg/mL (≈ 0.264 µM) with Enterobacter cloacae; 0.05 µg/mL (≈ 0.132 µM) with Escherichia coli [13]; 0.2 µg/mL (≈ 0.527 µM) in the experiment on Klebsiella pneumoniae; 1.6 µg/mL (≈ 4.22 µM) in the experiment on Pseudomonas aeruginosa; 0.2 µg/mL (≈ 0.527 µM) in the experiment with Bacteria [7]. For the same compound, the MIC in the experiment with Staphylococcus aureus [8] was 0.8 µg/mL (≈ 2.11 µM); in the experiment with Streptococcus pneumoniae [9], 0.4 µg/mL (≈ 1.05 µM); with Enterococcus faecalis it was 0.8 µg/mL (≈ 2.11 µM); in the experiment with Staphylococcus aureus [10] (setting [16]), 0.1 µg/mL (≈ 0.264 µM); in the experiment with Streptococcus pyogenes [11], 0.4 µg/mL (≈ 1.05 µM). For the same compound, the ED50 was 2 mg/kg in the experiment on Escherichia coli [1], 0.8 mg/kg in the experiment with Escherichia coli [2], more than 50 mg/kg in the experiment with Streptococcus pyogenes [5] and more than 50 mg/kg in the experiment on Streptococcus pyogenes [6]. In addition, in the experiment on Bacteria [14], the Geometric mean MIC over Gram-negative bacteria (µg/mL) is 0.2. Also, in the experiment with Bacteria [15], the “Geometric mean MIC over Gram-positive bacteria (µg/mL)” value was 0.4.
